Reference: BindingDB's records for doi:10.1021/jm00089a014 (Genentech, 1992)
*1 amine or outer side, *2 acyl side, *3 side chain or, on linkers, in order; H or OH if unused. Where a SMILES comes first, the peptide text is derived from it. Bridges are numbered along the chain shown (N, C = ends). [ ]: non-standard residue; d: D form. Cys(O)(CH2CO) = O=C([C@H](C[S+]([O-])CC(=O)[*:3])N[*:1])[*:2]

Target: Integrin alpha-IIb/beta-3 (Homo sapiens, UniProt P08514+P05106)
Assay: Inhibition of ADP-induced platelet aggregation in human platelet-rich plasma
In short: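 Human blood drawn into 3.8% sodium citrate (9:1); PRP from 180g spin, 12 min, 22 °C; count adjusted to 3 × 10^8/mL with PPP. PRP preincubated with test sample 5 min at 37 °C in aggregometer, then ADP 17.2 µM final. Inhibition from transmittance change at 5 min versus no-sample maximum; 12-14 concentrations over ~200-fold range; IC50 by four-parameter fit; n ≥ 3.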

Sequence of Integrin alpha-IIb/beta-3 (P05106 27-788 limits assumed): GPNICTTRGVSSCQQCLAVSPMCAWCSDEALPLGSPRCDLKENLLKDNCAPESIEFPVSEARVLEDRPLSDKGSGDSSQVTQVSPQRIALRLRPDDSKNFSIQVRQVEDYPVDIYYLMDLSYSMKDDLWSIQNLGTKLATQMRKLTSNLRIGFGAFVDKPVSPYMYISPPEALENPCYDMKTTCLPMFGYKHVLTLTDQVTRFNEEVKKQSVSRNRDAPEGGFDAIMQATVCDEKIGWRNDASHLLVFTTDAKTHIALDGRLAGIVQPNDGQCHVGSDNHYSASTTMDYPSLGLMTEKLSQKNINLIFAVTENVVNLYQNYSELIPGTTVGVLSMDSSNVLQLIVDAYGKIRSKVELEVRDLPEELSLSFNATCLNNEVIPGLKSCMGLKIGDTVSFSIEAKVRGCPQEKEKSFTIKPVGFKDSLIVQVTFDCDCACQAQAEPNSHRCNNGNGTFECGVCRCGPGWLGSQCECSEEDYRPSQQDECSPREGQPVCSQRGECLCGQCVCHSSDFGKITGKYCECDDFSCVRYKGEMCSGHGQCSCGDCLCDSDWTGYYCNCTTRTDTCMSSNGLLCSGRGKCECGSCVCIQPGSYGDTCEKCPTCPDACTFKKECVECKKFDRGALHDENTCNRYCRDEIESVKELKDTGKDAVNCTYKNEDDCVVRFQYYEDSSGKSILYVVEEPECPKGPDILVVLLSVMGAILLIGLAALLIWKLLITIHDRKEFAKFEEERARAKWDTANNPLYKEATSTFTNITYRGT
Sequence of Integrin alpha-IIb/beta-3 (P08514 32-887 limits assumed): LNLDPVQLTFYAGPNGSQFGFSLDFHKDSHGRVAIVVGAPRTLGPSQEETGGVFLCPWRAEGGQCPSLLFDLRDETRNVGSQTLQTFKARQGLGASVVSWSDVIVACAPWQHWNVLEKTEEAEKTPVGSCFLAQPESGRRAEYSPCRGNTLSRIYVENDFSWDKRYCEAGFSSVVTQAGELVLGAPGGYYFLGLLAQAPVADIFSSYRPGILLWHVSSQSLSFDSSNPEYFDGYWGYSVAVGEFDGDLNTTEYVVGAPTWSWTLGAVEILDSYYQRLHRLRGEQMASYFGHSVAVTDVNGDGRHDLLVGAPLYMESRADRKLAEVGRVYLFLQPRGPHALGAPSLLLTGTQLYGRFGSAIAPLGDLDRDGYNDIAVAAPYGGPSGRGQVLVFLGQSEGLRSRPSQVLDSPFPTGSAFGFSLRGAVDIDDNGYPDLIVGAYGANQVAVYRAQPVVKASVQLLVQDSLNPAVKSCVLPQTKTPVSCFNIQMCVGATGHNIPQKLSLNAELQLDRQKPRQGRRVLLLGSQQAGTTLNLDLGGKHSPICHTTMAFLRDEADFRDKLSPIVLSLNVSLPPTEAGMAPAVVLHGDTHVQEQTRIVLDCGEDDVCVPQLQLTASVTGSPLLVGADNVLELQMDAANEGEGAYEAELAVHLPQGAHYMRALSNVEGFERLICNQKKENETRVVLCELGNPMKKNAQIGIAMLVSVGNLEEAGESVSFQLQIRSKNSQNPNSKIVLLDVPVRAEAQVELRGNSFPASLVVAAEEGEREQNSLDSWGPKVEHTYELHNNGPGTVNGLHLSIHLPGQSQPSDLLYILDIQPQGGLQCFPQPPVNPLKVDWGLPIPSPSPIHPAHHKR
Sequence of Integrin alpha-IIb/beta-3 (P08514 891-1039 limits assumed): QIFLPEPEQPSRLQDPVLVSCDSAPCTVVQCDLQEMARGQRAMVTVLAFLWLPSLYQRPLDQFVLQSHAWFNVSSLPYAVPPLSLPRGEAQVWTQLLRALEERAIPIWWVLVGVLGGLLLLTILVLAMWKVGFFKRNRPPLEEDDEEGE

SMILES | IC50 [µM]
N=C(N)NCCC[C@@H]1NC(=O)CSC[C@@H](C(=O)O)NC(=O)[C@H](CC(=O)O)NC(=O)CNC1=O ({CH2CO}-RGDC-OH; thioether N-4) | > 2
CC(C)[C@H]1NC(=O)CSC[C@@H](C(=O)O)NC(=O)[C@H](CC(=O)O)NC(=O)CNC(=O)[C@H](CCCNC(=N)N)NC1=O | 8.74
N=C(N)NCCC[C@H](NC(=O)CN)C(=O)NCC(=O)N[C@@H](CC(=O)O)C(=O)N[C@@H](CC(=O)O)C(=O)O (H-GRGDD-OH) | > 500
N=C(N)NCCC[C@@H]1NC(=O)[C@H]2CCCN2C(=O)CSC[C@@H](C(=O)O)NC(=O)[C@H](CC(=O)O)NC(=O)CNC1=O ({CH2CO}-[dP]RGDC-OH; thioether N-5) | 1.96
N=C(N)NCCC[C@@H]1NC(=O)[C@@H](Cc2ccc(O)cc2)NC(=O)CSC[C@@H](C(=O)O)NC(=O)[C@H](CC(=O)O)NC(=O)CNC1=O ({CH2CO}-[dY]RGDC-OH; thioether N-5) | 3.45
N=C(N)NCCC[C@@H]1NC(=O)[C@H](CC(=O)O)NC(=O)C[S+]([O-])C[C@@H](C(=O)O)NC(=O)[C@H](CC(=O)O)NC(=O)CNC1=O (stereo partly specified) (DRGD[Cys(O)(CH2CO)]-OH; lactam N-5) | 2.14
N=C(N)NCCC[C@@H]1NC(=O)[C@H](CO)NC(=O)C[S+]([O-])C[C@@H](C(=O)O)NC(=O)[C@H](CC(=O)O)NC(=O)CNC1=O (stereo partly specified) (SRGD[Cys(O)(CH2CO)]-OH; lactam N-5) | 0.49
N=C(N)NCCC[C@@H]1NC(=O)CCNC(=O)CSC[C@@H](C(=O)O)NC(=O)[C@H](CC(=O)O)NC(=O)CNC1=O | 34.3
N=C(N)NCCC[C@@H]1NC(=O)CNC(=O)CCSC[C@@H](C(=O)O)NC(=O)[C@H](CC(=O)O)NC(=O)CNC1=O | 64.3
CC(=O)NCC(=O)N[C@@H](CCCNC(=N)N)C(=O)NCC(=O)N[C@@H](CC(=O)O)C(=O)N[C@H](C(=O)O)C(C)C (Ac-GRGDV-OH) | 77
N=C(N)NCCC[C@@H]1NC(=O)[C@@H](Cc2ccc(O)cc2)NC(=O)CS(=O)(=O)C[C@@H](C(=O)O)NC(=O)[C@H](CC(=O)O)NC(=O)CNC1=O | 0.21
N=C(N)NCCC[C@@H]1NC(=O)CNC(=O)CS(=O)(=O)C[C@@H](C(=O)O)NC(=O)[C@H](CC(=O)O)NC(=O)CNC1=O | 7.7
CC(C)[C@H](NC(=O)[C@H](CC(=O)O)NC(=O)CNC(=O)[C@H](CCCNC(=N)N)NC(=O)CN)C(=O)O (H-GRGDV-OH) | 75
N=C(N)NCCC[C@@H]1NC(=O)CNC(=O)CSC[C@@H](C(=O)O)NC(=O)[C@H](CC(=O)O)NC(=O)CNC1=O ({CH2CO}-GRGDC-OH; thioether N-5) | 5
N=C(N)NCCC[C@@H]1NC(=O)[C@H](Cc2ccccc2)NC(=O)C[S+]([O-])C[C@@H](C(=O)O)NC(=O)[C@H](CC(=O)O)NC(=O)CNC1=O (stereo partly specified) | 2.23
C[C@H]1NC(=O)CSC[C@@H](C(=O)O)NC(=O)[C@H](CC(=O)O)NC(=O)CNC(=O)[C@H](CCCNC(=N)N)NC1=O ({CH2CO}-[dA]RGDC-OH; thioether N-5) | 4
N=C(N)NCCC[C@@H]1NC(=O)CNC(=O)CSC[C@@H](C(N)=O)NC(=O)[C@H](CC(=O)O)NC(=O)CNC1=O ({CH2CO}-GRGDC-NH2; thioether N-5) | 150
CC(C)C[C@H](NC(=O)[C@H](CC(=O)O)NC(=O)CNC(=O)[C@H](CCCNC(=N)N)NC(=O)CN)C(=O)O (H-GRGDL-OH) | 170
N=C(N)NCCC[C@@H]1NC(=O)CNC(=O)[C@H](Cc2ccccc2)SC[C@@H](C(=O)O)NC(=O)[C@H](CC(=O)O)NC(=O)CNC1=O | 1.9
N=C(N)NCCC[C@@H]1NC(=O)c2cccc(c2)CSC[C@@H](C(=O)O)NC(=O)[C@H](CC(=O)O)NC(=O)CNC1=O | 30.8
C[C@H](O)[C@H]1NC(=O)CSC[C@@H](C(=O)O)NC(=O)[C@H](CC(=O)O)NC(=O)CNC(=O)[C@H](CCCN=C(N)N)NC1=O | 2.92
N=C(N)NCCC[C@@H]1NC(=O)CNC(=O)[C@@H](Cc2ccccc2)SC[C@@H](C(=O)O)NC(=O)[C@H](CC(=O)O)NC(=O)CNC1=O | 7
CC(=O)NCC(=O)N[C@@H](CCCNC(=N)N)C(=O)NCC(=O)N[C@@H](CC(=O)O)C(=O)N[C@H](C(N)=O)C(C)C (Ac-GRGDV-NH2) | > 500
N=C(N)NCCC[C@H](NC(=O)CN)C(=O)NCC(=O)N[C@@H](CC(=O)O)C(=O)N[C@@H](Cc1ccc(O)cc1)C(=O)O (H-GRGDY-OH) | 170
N=C(N)NCCC[C@@H]1NC(=O)[C@@H](Cc2ccccc2)NC(=O)CSC[C@@H](C(=O)O)NC(=O)[C@H](CC(=O)O)NC(=O)CNC1=O | 18.5
N=C(N)NCCC[C@@H]1NC(=O)[C@H](CCCCN)NC(=O)C[S+]([O-])C[C@@H](C(=O)O)NC(=O)[C@H](CC(=O)O)NC(=O)CNC1=O (stereo partly specified) (KRGD[Cys(O)(CH2CO)]-OH; lactam N-5) | 2.8
CCC1SC[C@@H](C(=O)O)NC(=O)[C@H](CC(=O)O)NC(=O)CNC(=O)[C@H](CCCNC(=N)N)NC(=O)CNC1=O (stereo partly specified) | 4.85

The remaining lines, values ahead:

IC50 [µM] | SMILES
0.15 | N=C(N)NCCC[C@@H]1NC(=O)CNC(=O)C(c2ccccc2C(F)(F)F)SC[C@@H](C(=O)O)NC(=O)[C@H](CC(=O)O)NC(=O)CNC1=O (stereo partly specified)
0.21 | CC(C)[C@@H]1NC(=O)C[S+]([O-])C[C@@H](C(=O)O)NC(=O)[C@H](CC(=O)O)NC(=O)CNC(=O)[C@H](CCCNC(=N)N)NC1=O (stereo partly specified) (VRGD[Cys(O)(CH2CO)]-OH; lactam N-5)
0.25 | N=C(N)NCCC[C@@H]1NC(=O)[C@H](CCCN)NC(=O)CSC[C@@H](C(=O)O)NC(=O)[C@H](CC(=O)O)NC(=O)CNC1=O
0.54 | N=C(N)NCCC[C@@H]1NC(=O)[C@H](Cc2cnc[nH]2)NC(=O)CSC[C@@H](C(=O)O)NC(=O)[C@H](CC(=O)O)NC(=O)CNC1=O
1.06 | CSCC[C@@H]1NC(=O)CSC[C@@H](C(=O)O)NC(=O)[C@H](CC(=O)O)NC(=O)CNC(=O)[C@H](CCCNC(=N)N)NC1=O
0.59 | C[C@@H]1NC(=O)CSC[C@@H](C(=O)O)NC(=O)[C@H](CC(=O)O)NC(=O)CNC(=O)[C@H](CCCNC(=N)N)NC1=O ({CH2CO}-ARGDC-OH; thioether N-5)
0.61 | C[C@@H]1NC(=O)C[S+]([O-])C[C@@H](C(=O)O)NC(=O)[C@H](CC(=O)O)NC(=O)CNC(=O)[C@H](CCCNC(=N)N)NC1=O (stereo partly specified)
0.44 | N=C(N)NCCC[C@@H]1NC(=O)[C@@H](Cc2ccccc2)NC(=O)C[S+]([O-])C[C@@H](C(=O)O)NC(=O)[C@H](CC(=O)O)NC(=O)CNC1=O (stereo partly specified)
0.31 | N=C(N)NCCC[C@@H]1NC(=O)[C@H](CC(N)=O)NC(=O)CSC[C@@H](C(=O)O)NC(=O)[C@H](CC(=O)O)NC(=O)CNC1=O ({CH2CO}-NRGDC-OH; thioether N-5)
1.48 | N=C(N)NCCC[C@@H]1NC(=O)CNC(=O)C(c2ccc(-c3ccccc3)cc2)SC[C@@H](C(=O)O)NC(=O)[C@H](CC(=O)O)NC(=O)CNC1=O (stereo partly specified)
0.6 | N=C(N)NCCC[C@@H]1NC(=O)[C@H](CCCCN)NC(=O)CSC[C@@H](C(=O)O)NC(=O)[C@H](CC(=O)O)NC(=O)CNC1=O
0.7 | N=C(N)NCCC[C@@H]1NC(=O)[C@H](Cc2ccc(O)cc2)NC(=O)CSC[C@@H](C(N)=O)NC(=O)[C@H](CC(=O)O)NC(=O)CNC1=O ({CH2CO}-YRGDC-NH2; thioether N-5)
0.08 | CC(C)[C@@H]1NC(=O)CSC[C@@H](C(=O)O)NC(=O)[C@H](CC(=O)O)NC(=O)CNC(=O)[C@H](CCCNC(=N)N)NC1=O
0.2 | N=C(N)NCCC[C@@H]1NC(=O)[C@H](Cc2ccc(O)cc2)NC(=O)C[S+]([O-])C[C@@H](C(N)=O)NC(=O)[C@H](CC(=O)O)NC(=O)CNC1=O (stereo partly specified) (YRGD[Cys(O)(CH2CO)]-NH2; lactam N-5)
0.22 | N=C(N)NCCC[C@@H]1NC(=O)[C@H](Cc2ccccc2)NC(=O)CSC[C@@H](C(=O)O)NC(=O)[C@H](CC(=O)O)NC(=O)CNC1=O
0.2 | CC(C)C[C@@H]1NC(=O)CSC[C@@H](C(=O)O)NC(=O)[C@H](CC(=O)O)NC(=O)CNC(=O)[C@H](CCCNC(=N)N)NC1=O
1.08 | N=C(N)NCCC[C@@H]1NC(=O)[C@@H](Cc2cnc[nH]2)NC(=O)CSC[C@@H](C(=O)O)NC(=O)[C@H](CC(=O)O)NC(=O)CNC1=O
0.37 | N=C(N)NCCC[C@@H]1NC(=O)CNC(=O)C[S+]([O-])C[C@@H](C(=O)O)NC(=O)[C@H](CC(=O)O)NC(=O)CNC1=O (stereo partly specified)
0.46 | N=C(N)NCCC[C@@H]1NC(=O)[C@H](Cc2c[nH]c3ccccc23)NC(=O)CSC[C@@H](C(=O)O)NC(=O)[C@H](CC(=O)O)NC(=O)CNC1=O
0.48 | N=C(N)NCCC[C@@H]1NC(=O)[C@H](CO)NC(=O)CSC[C@@H](C(=O)O)NC(=O)[C@H](CC(=O)O)NC(=O)CNC1=O
0.43 | N=C(N)NCCC[C@@H]1NC(=O)[C@@H]2CCCN2C(=O)CSC[C@@H](C(=O)O)NC(=O)[C@H](CC(=O)O)NC(=O)CNC1=O ({CH2CO}-PRGDC-OH; thioether N-5)
0.9 | N=C(N)NCCC[C@@H]1NC(=O)[C@H](CCC(=O)O)NC(=O)C[S+]([O-])C[C@@H](C(=O)O)NC(=O)[C@H](CC(=O)O)NC(=O)CNC1=O (stereo partly specified)
0.9 | N=C(N)NCCC[C@@H]1NC(=O)CNC(=O)C(c2ccc(C(F)(F)F)cc2)SC[C@@H](C(=O)O)NC(=O)[C@H](CC(=O)O)NC(=O)CNC1=O (stereo partly specified)
0.46 | N=C(N)NCCC[C@@H]1NC(=O)[C@H](CC(N)=O)NC(=O)C[S+]([O-])C[C@@H](C(=O)O)NC(=O)[C@H](CC(=O)O)NC(=O)CNC1=O (stereo partly specified)
